Test results: ChEMBL document CHEMBL4184327, “Aromatic-Based Design of Highly Active and Noncalcemic Vitamin D Receptor Agonists” (J Med Chem, 2018)
Activity calls are given as the source filed them. The rule behind the calls is not given here.

How the values were obtained:
[1] = system: MCF7; assay: Antiproliferative activity against 2D culture of human MCF7 cells assessed as cell proliferation at 100 nM after 48 hrs by MTT assay; format: functional; settings: MCF7, 48 h, read-out: Activity
Procedure, shortened: (§1)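 MTT assay in 2D cultures; cells grown in DMEM with 10% FBS, penicillin/streptomycin, 2 mM L-glutamine at 37 °C in 5% CO2, then treated in charcoal-treated FCS medium for 48 h at 100 nM. Ethanol vehicle controls; proliferation expressed as percentage ± SD of vehicle-treated cells.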

[2] = system: PC-3; assay: Antiproliferative activity against 2D culture of human PC3 cells assessed as cell proliferation at 100 nM after 48 hrs by MTT assay; format: functional; settings: PC-3, 48 h, read-out: Activity; procedure, shortened: as §1
[3] = system: SK-OV-3; assay: Antiproliferative activity against 2D culture of human SKOV3 cells assessed as cell proliferation at 100 nM after 48 hrs by MTT assay; format: functional; settings: SK-OV-3, 48 h, read-out: Activity; procedure, shortened: as §1
[4] = Antiproliferative activity against 2D culture of human HaCaT cells assessed as cell proliferation at 100 nM after 48 hrs by MTT assay; format: cell-based; settings: HaCaT cells (2D culture), read-out: Activity; procedure, shortened: as §1
[5] = system: MCF7; assay: Antiproliferative activity against 3D culture of human MCF7 cells assessed as cell proliferation at 100 nM after 5 days by DAPI staining-based phase contrast microscopic method; format: functional; settings: MCF7, 120 h, read-out: Activity
Procedure, shortened: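 Three-dimensional MCF-7 cultures treated 5 days with 10^-7 M in charcoal-treated FCS medium; ethanol vehicle. Phase-contrast photographs taken, sphere diameters traced manually across each sphere and scored as relative units; proliferation given as percentage ± SD of vehicle-treated cells.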

[6] = system: HaCaT; assay: Induction of human HaCaT cell differentiation at 100 nM after 48 hrs; format: functional, cell-based
Procedure, shortened: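 HaCaT keratinocytes treated with 100 nM for 48 hours in charcoal-treated FCS medium, ethanol vehicle control, and differentiation then assessed.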

[7] = target: T1, Vitamin D3 receptor (Homo sapiens, UniProt P11473); assay: Displacement of fluormone from human full length VDR after 2 hrs by fluorescence polarization assay
T1 sequence (P11473 whole entry): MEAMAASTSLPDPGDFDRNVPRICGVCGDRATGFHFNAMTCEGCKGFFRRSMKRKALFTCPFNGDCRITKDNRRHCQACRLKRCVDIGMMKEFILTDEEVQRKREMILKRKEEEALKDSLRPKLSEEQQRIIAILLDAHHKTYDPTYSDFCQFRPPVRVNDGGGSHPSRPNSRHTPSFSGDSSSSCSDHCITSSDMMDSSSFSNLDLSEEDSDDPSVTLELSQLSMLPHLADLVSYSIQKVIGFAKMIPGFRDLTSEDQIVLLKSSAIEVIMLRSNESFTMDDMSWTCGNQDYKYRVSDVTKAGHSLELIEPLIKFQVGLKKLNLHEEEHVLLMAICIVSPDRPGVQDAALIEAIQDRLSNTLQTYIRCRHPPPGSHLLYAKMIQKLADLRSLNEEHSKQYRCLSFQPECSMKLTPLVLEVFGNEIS

[8] = target: T2, Vitamin D3 receptor (Homo sapiens) (UniProt P11473); assay: Displacement of fluormone from human full length VDR after 2 hrs by fluorescence polarization assay relative to 1,25D; settings: concentration not given here
T2 sequence (whole entry): T1 sequence (P11473 whole entry)
Procedure, shortened: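 Competitive fluorescence polarization VDR binding kit used per manufacturer conditions; compounds tested from 10^-11 to 10^-5 M. IC50 calculated from averaged measurements; activity also expressed as percentage with 1,25D set to 100%.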

[9] = target: T1, Vitamin D3 receptor; assay: Agonist activity at VDR in human MCF7 cells assessed as increase in transcription of CYP24A1 gene after 24 hrs by luciferase reporter gene assay; format: cell-based
[10] = target: T2, Vitamin D3 receptor (Homo sapiens); assay: Agonist activity at VDR in human MCF7 cells assessed as transcription of CYP24A1 gene after 24 hrs by luciferase reporter gene assay relative to 1,25D; format: cell-based
Procedure, shortened: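 Cells transfected with 1 µg pCYP24A1-Luc plasmid (luciferase under a consensus VDRE from the 24-hydroxylase promoter); after 24 h medium replaced with compound at 10^-11 to 10^-6 M. Bioluminescence imaged and total photon counts quantified. EC50 from dose-response curves as concentration raising luciferase activity by 50%; ratio given as analogue EC50 relative to 1,25D.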

[11] = system: Mus musculus; assay: Hypercalcemic activity in CD1 mouse assessed as serum calcium levels at 0.3 ug/kg, ip administered every other day for 3 weeks measured on […] relative to 1,25D; format: ADME, organism-based; settings: in vivo, 0.0003 mg/kg, 504 h
Procedure, shortened: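 Mice dosed every other day for 21 days at 0.3 µg/kg, n=5 per group, with vehicle controls; serum calcium reported as mean ± SD.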

[12] = system: MDA-MB-231; assay: Antitumor activity against luciferase expressing human MDA-MB-231 cells xenografted in SCID mouse assessed as tumor growth inhibition at 1 ug/kg, ip administered every other day measured every 7 days […] to day 28 post last dose; format: functional, organism-based
Procedure, shortened: (§2)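 SCID mice given subcutaneous MDA-MB-231-luc cells; ten days later (treatment day 0) split into two groups, dosed i.p. at 1 µg/kg in sesame oil, controls sesame oil. Tumor growth followed by in vivo bioluminescence imaging (photon flux) every 7 days until day 28; survival followed to day 60.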

[13] = system: MDA-MB-231; assay: Antitumor activity against luciferase expressing human MDA-MB-231 cells xenografted in SCID mouse assessed as increase in mouse survival at 1 ug/kg, ip administered every other day starting from day 10 post tumor implantation to day 60; format: functional, organism-based; procedure, shortened: as §2
[14] = system: Mus musculus; assay: Toxicity in CD1 mouse assessed as effect on liver at 0.5 to 5 ug/kg, ip administered every other day for 3 weeks measured on […] by hematoxylin and eosin staining-based assay; format: organism-based; settings: in vivo, 504 h
[15] = system: Mus musculus; assay: Toxicity in CD1 mouse assessed as effect on kidney at 0.5 to 5 ug/kg, ip administered every other day for 3 weeks measured on […] by hematoxylin and eosin staining-based assay; format: organism-based; settings: in vivo, 504 h
[16] = system: Mus musculus; assay: Toxicity in CD1 mouse assessed as body weight loss at 0.5 to 5 ug/kg, ip administered every other day for 3 weeks measured every week during compound dosing; format: organism-based; settings: in vivo, 504 h
[17] = system: Mus musculus; assay: Hypercalcemic activity in CD1 mouse serum at 0.5 to 5 ug/kg, ip administered every other day for 3 weeks measured on […]; format: ADME, organism-based; settings: in vivo, 504 h
[18] = system: MDA-MB-436; assay: Cytotoxicity against 3D culture of cancer stem cells derived from human MDA-MB-436 cells assessed as decrease in growth of mammospheres at 100 nM after 5 days by DAPI staining-based phase contrast microscopic method; format: functional, cell-based
Procedure, shortened: (§3)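 MDA-MB-436 cells enriched in cancer stem cells grown in a commercial 3D sphere assay per manufacturer's instructions; ethanol or compound (10^-8 or 10^-7 M) added for 5 days. Mammosphere number and diameter quantified from phase-contrast images by manual diameter tracing.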

[19] = system: MDA-MB-436; assay: Cytotoxicity against 3D culture of cancer stem cells derived from human MDA-MB-436 cells assessed as decrease in number of mammospheres at 100 nM after 5 days by DAPI staining-based phase contrast microscopic method; format: functional, cell-based; procedure, shortened: as §3

IC50 [7]	inhibition [8]	EC50 [9]	Activity [10]	Activity [11]	Structure (SMILES)	growth at 0.1 µM [1]	growth at 0.1 µM [2]	growth at 0.1 µM [3]	viability at 48 h, 0.1 µM [4]	growth at 0.1 µM [5]	Activity [6]	TGI [12]	Activity [13]	Activity [14]	Activity [15]	Activity [16]	Activity [17]	Activity [18]	Activity [19]
8.3 to 40 nM	9%	10 to 13 nM	17%	0%	C=C1/C(=C\C=C(/CCCCCC)c2cccc(CCCCCC(C)(C)O)c2)C[C@@H](O)C[C@@H]1O	78%	80%	76%	74%	79%	Active								
3.5 to 160 nM	7%	29 to 40 nM	5%	0%	C=C1/C(=C\C=C(/CCCCCCC)c2cccc(CCCCCC(C)(C)O)c2)C[C@@H](O)C[C@@H]1O	69%	79%	83%	71%	55%	Active								
10 to 18 nM	12%	9 to 11 nM	19%	34%	C=C1/C(=C\C=C(/CCCC)c2cccc(CCCCCC(C)(C)O)c2)C[C@@H](O)C[C@@H]1O	74%	84%	81%	71%	84%	Active								

Second part, the compound before the results:

Structure (SMILES)	IC50 [7]	inhibition [8]	EC50 [9]	Activity [10]	Activity [11]	growth at 0.1 µM [1]	growth at 0.1 µM [2]	growth at 0.1 µM [3]	viability at 48 h, 0.1 µM [4]	growth at 0.1 µM [5]	Activity [6]	TGI [12]	Activity [13]	Activity [14]	Activity [15]	Activity [16]	Activity [17]	Activity [18]	Activity [19]
C=C1/C(=C\C=C2/CCC[C@]3(C)[C@@H]([C@H](C)CCCC(C)(C)O)CC[C@@H]23)C[C@@H](O)C[C@@H]1O [CALCITRIOL]						66%	77%	78%	69%	61%	Active								
C=C1/C(=C\C=C(/CCC)c2cccc(CCCCCC(C)(C)O)c2)C[C@@H](O)C[C@@H]1O	5.6 to 55 nM	10%	8.6 to 9.9 nM	21%	41%	69%	83%	82%	71%	74%	Active								
C=C1/C(=C\C=C(/CC)c2cccc(CCCCCC(C)(C)O)c2)C[C@@H](O)C[C@@H]1O	4.5 to 11 nM	24%	5.6 to 6.2 nM	33%	0%	65%	78%	78%	68%	69%	Active	Active	Active	Non-Toxic	Non-Toxic	Non-Toxic	Non-Toxic	Active	Active
